From ChEMBL document CHEMBL2417474, “Synthesis, antiproliferative and anti-inflammatory activities of some novel 6-aryl-2-(p-(methanesulfonyl)phenyl)-4,5-dihydropyridazi-3(2H)-ones” (Eur J Med Chem, 2013)
pIC50: −log10 of the molar value.

Columns and labels:
SF-268 [1] = experiment: Growth inhibition of human SF268 cells assessed as cell growth at 10 uM after 48 hrs by sulforhodamine B assay; format: functional; settings: SF-268, 48 h, read-out: Activity
A549 [2] = experiment: Growth inhibition of human A549/ATCC cells after 48 hrs by sulforhodamine B assay; format: functional; settings: A549, 48 h
Method in brief: (§1)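 NCI 60-cell-line panel grown in RPMI-type medium with 5% fetal calf serum and 2 mM L-glutamine. Cells preincubated 24 h, then exposed continuously for 48 h to compound in DMSO at 10^-4 to 10^-8 M (five 10-fold levels). Growth read by SRB protein stain. GI50 is the concentration giving a 50% reduction in net protein increase relative to control cells.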

OVCAR-5 = experiment: Growth inhibition of human OVCAR5 cells assessed as cell growth at 10 uM after 48 hrs by sulforhodamine B assay; format: functional; settings: OVCAR-5, 48 h, read-out: Activity
SNB-19 = experiment: Growth inhibition of human SNB19 cells assessed as cell growth at 10 uM after 48 hrs by sulforhodamine B assay; format: functional; settings: SNB-19, 48 h, read-out: Activity
SK-MEL-28 [3] = experiment: Growth inhibition of human SK-MEL-28 cells after 48 hrs by sulforhodamine B assay; format: functional; settings: SK-MEL-28, 48 h
Method in brief: (§2)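 NCI 60-cell-line panel. Cells were grown in medium with 5% fetal calf serum and 2 mM L-glutamine, then preincubated 24 h in plates. Compounds were added from DMSO at five 10-fold concentrations from 100 to 0.01 µM and left on cells continuously for 48 h. Cell growth was read by sulforhodamine B protein stain. GI50 is the concentration that halves net protein increase relative to control cells.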

CCRF-CEM = experiment: Growth inhibition of human CCRF-CEM cells after 48 hrs by sulforhodamine B assay; format: functional, cell-based; method in brief: as §1
HL-60(TB) = experiment: Growth inhibition of human HL-60(TB) cells after 48 hrs by sulforhodamine B assay; format: functional; settings: HL-60, 48 h
Method in brief: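 Part of the NCI 60-cell-line panel. Cells were grown in 1640 medium with 5% fetal calf serum and 2 mM L-glutamine, then preincubated 24 h before compound was added. Compounds in DMSO were tested at five concentrations (100, 10, 1, 0.1, 0.01 µM) with 48 h continuous exposure. Read-out was SRB protein staining; GI50 is the concentration halving the net protein increase versus control.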

NCI-H23 = experiment: Growth inhibition of human NCI-H23 cells after 48 hrs by sulforhodamine B assay; format: functional; settings: NCI-H23, 48 h; method in brief: as §2
RXF 393 = experiment: Growth inhibition of human RXF393 cells after 48 hrs by sulforhodamine B assay; format: functional; settings: RXF 393, 48 h; method in brief: as §2
MDA-MB-231 = experiment: Growth inhibition of human MDA-MB-231 cells after 48 hrs by sulforhodamine B assay; format: functional; settings: MDA-MB-231, 48 h; method in brief: as §1
HOP-92 = experiment: Growth inhibition of human HOP92 cells assessed as cell growth at 10 uM after 48 hrs by sulforhodamine B assay; format: functional; settings: HOP-92, 48 h, read-out: Activity
SF-539 = experiment: Growth inhibition of human SF539 cells assessed as cell growth at 10 uM after 48 hrs by sulforhodamine B assay; format: functional; settings: SF-539, 48 h, read-out: Activity
SK-MEL-28 [4] = experiment: Growth inhibition of human SK-MEL-28 cells assessed as cell growth at 10 uM after 48 hrs by sulforhodamine B assay; format: functional; settings: SK-MEL-28, 48 h, read-out: Activity
A549 [5] = experiment: Growth inhibition of human A549/ATCC cells assessed as cell growth at 10 uM after 48 hrs by sulforhodamine B assay; format: functional; settings: A549, 48 h, read-out: Activity
CAKI-1 = experiment: Growth inhibition of human CAKI-1 cells after 48 hrs by sulforhodamine B assay; format: functional; settings: CAKI-1, 48 h; method in brief: as §1
SF-268 [6] = experiment: Growth inhibition of human SF268 cells after 48 hrs by sulforhodamine B assay; format: functional; settings: SF-268, 48 h; method in brief: as §2
SK-MEL-5 = experiment: Growth inhibition of human SK-MEL-5 cells after 48 hrs by sulforhodamine B assay; format: functional; settings: SK-MEL-5, 48 h; method in brief: as §2
IGROV-1 = experiment: Growth inhibition of human IGROV1 cells assessed as cell growth at 10 uM after 48 hrs by sulforhodamine B assay; format: functional; settings: IGROV-1, 48 h, read-out: Activity
PC-3 = experiment: Growth inhibition of human PC3 cells after 48 hrs by sulforhodamine B assay; format: functional; settings: PC-3, 48 h; method in brief: as §2
ACHN = experiment: Growth inhibition of human ACHN cells after 48 hrs by sulforhodamine B assay; format: functional; method in brief: as §1
HT-29 = experiment: Growth inhibition of human HT-29 cells after 48 hrs by sulforhodamine B assay; format: functional; settings: HT-29, 48 h; method in brief: as §1
MOLT-4 = experiment: Growth inhibition of human MOLT4 cells assessed as cell growth at 10 uM after 48 hrs by sulforhodamine B assay; format: functional; settings: MOLT-4, 48 h, read-out: Activity
HCT-15 = experiment: Growth inhibition of human HCT15 cells after 48 hrs by sulforhodamine B assay; format: functional; settings: HCT-15, 48 h; method in brief: as §1
UO-31 = experiment: Growth inhibition of human UO31 cells assessed as cell growth at 10 uM after 48 hrs by sulforhodamine B assay; format: functional; settings: UO-31, 48 h, read-out: Activity
Method in brief: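 Single-dose NCI screen. Tumor lines were cultured in medium with 5% fetal calf serum and 2 mM L-glutamine, preincubated 24 h, then given compound in DMSO. After 48 h continuous exposure, cell growth was estimated by sulforhodamine B protein assay.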

OVCAR-8 = experiment: Growth inhibition of human OVCAR8 cells after 48 hrs by sulforhodamine B assay; format: functional; settings: OVCAR-8, 48 h; method in brief: as §2
[7] = Growth inhibition of human HCC2998 cells assessed as cell growth at 10 uM after 48 hrs by sulforhodamine B assay; format: functional; settings: HCC 2998, 48 h, read-out: Activity
[8] = read-out: LC50 (the source's name)

With `Cc1ccc(C2=NN(c3ccc(S(C)(=O)=O)cc3)C(=O)CC2)cc1` the growth at 10 µM (SF-268 [1]) was 55.2%, the GI50 (A549 [2]) was 520 nM and the TGI (A549 [2]) was > 100000 nM. The CC50 (A549 [2]; [8]) was > 100000 nM, the growth at 10 µM (OVCAR-5) was 53.1% and the growth at 10 µM (SNB-19) was 55%. For the same molecule, the GI50 (SK-MEL-28 [3]) was 660 nM, the TGI (SK-MEL-28 [3]) was > 100000 nM and the CC50 (SK-MEL-28 [3]; [8]) was > 100000 nM. For the same molecule, the GI50 (CCRF-CEM) was 1160 nM, the pIC50 (CCRF-CEM) was < 4.00 and the TGI (CCRF-CEM) was > 100000 nM. The GI50 (HL-60(TB)) was 400 nM, the TGI (HL-60(TB)) was 2580 nM and the CC50 (HL-60(TB); [8]) was > 100000 nM. For the same molecule, the GI50 (NCI-H23) was 2500 nM, the TGI (NCI-H23) was > 100000 nM and the CC50 (NCI-H23; [8]) was > 100000 nM. For the same molecule, the GI50 (RXF 393) was 630 nM, the LC50 (50% lethal concentration) (RXF 393) was > 100000 nM and the TGI (RXF 393) was 6800 nM. For the same molecule, the GI50 (MDA-MB-231) was 830 nM, the LC50 (MDA-MB-231) was > 100000 nM and the TGI (MDA-MB-231) was > 100000 nM. For the same molecule, the growth at 10 µM (HOP-92) was 60.9%, the growth at 10 µM (SF-539) was -7.93% and the growth at 10 µM (SK-MEL-28 [4]) was 51.4%. For the same molecule, the growth at 10 µM (A549 [5]) was 36.6%, the GI50 (CAKI-1) was 290 nM and the LC50 (lethal concentration, 50% cell kill) (CAKI-1) was > 100000 nM. The GI50 (SF-268 [6]) was 2940 nM, the TGI (SF-268 [6]) was > 100000 nM and the CC50 (SF-268 [6]; [8]) was > 100000 nM. The GI50 (SK-MEL-5) was 410 nM, the LC50 (SK-MEL-5) was > 100000 nM and the TGI (SK-MEL-5) was > 100000 nM. For the same molecule, the growth at 10 µM (IGROV-1) was 59.2%, the GI50 (PC-3) was 1430 nM and the LC50 (PC-3) was > 100000 nM. For the same molecule, the TGI (PC-3) was > 100000 nM, the GI50 (ACHN) was 4020 nM and the LC50 (concentration killing 50% of starting cells) (ACHN) was > 100000 nM. For the same molecule, the TGI (ACHN) was > 100000 nM, the GI50 (HT-29) was 330 nM and the LC50 (50% lethal concentration) (HT-29) was > 100000 nM. The TGI (HT-29) was 10000 nM, the growth at 10 µM (MOLT-4) was 20.1% and the GI50 (HCT-15) was 610 nM. For the same molecule, the LC50 (HCT-15) was > 100000 nM, the TGI (HCT-15) was > 100000 nM and the growth at 10 µM (UO-31) was 41.1%. The GI50 (OVCAR-8) was 740 nM, the LC50 (OVCAR-8) was > 100000 nM and the TGI (OVCAR-8) was > 100000 nM. For the same molecule, the growth at 10 µM [7] was 47.2%.

Molecule `O=c1[nH]cc(F)c(=O)[nH]1` [FLUOROURACIL] has a GI50 (A549 [2]) of 180 nM, a GI50 (SK-MEL-28 [3]) of 1030 nM and a GI50 (CCRF-CEM) of 9790 nM. The GI50 (HL-60(TB)) was 2300 nM, the GI50 (NCI-H23) was 330 nM and the GI50 (RXF 393) was 2610 nM. For the same molecule, the GI50 (MDA-MB-231) was 6600 nM, the GI50 (CAKI-1) was 70 nM and the GI50 (SF-268 [6]) was 1620 nM. The GI50 (SK-MEL-5) was 460 nM, the GI50 (PC-3) was 2360 nM and the GI50 (ACHN) was 290 nM. For the same molecule, the GI50 (HT-29) was 170 nM, the GI50 (HCT-15) was 110 nM and the GI50 (OVCAR-8) was 1740 nM.
